Source: ChEMBL document CHEMBL4680175, “Sulfonamide-based ring-fused analogues for CAN508 as novel carbonic anhydrase inhibitors endowed with antitumor activity: Design, synthesis, and in vitro biological evaluation” (Eur J Med Chem, 2020)
pIC50, pKi: −log10 of the molar value. The source made the active and inactive calls. The calls are words filed in the database; no cut-off is given here.

Tests used:
Carbonic anhydrase 1 = Carbonic anhydrase 1 (Homo sapiens, UniProt P00915); assay: Inhibition of recombinant human carbonic anhydrase 1 preincubated with enzyme for 15 mins by phenol red dye based stopped flow CO2 hydrase assay
Sequence of Carbonic anhydrase 1 (P00915 whole entry): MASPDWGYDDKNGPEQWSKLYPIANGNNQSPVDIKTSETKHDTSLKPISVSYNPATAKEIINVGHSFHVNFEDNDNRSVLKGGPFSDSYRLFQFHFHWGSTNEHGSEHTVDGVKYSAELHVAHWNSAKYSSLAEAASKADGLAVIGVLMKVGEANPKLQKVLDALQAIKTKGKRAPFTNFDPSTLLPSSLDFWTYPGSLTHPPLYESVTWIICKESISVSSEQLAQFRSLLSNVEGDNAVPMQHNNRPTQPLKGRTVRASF

Carbonic anhydrase 9 = Carbonic anhydrase 9 (Homo sapiens, UniProt Q16790); assay: Inhibition of recombinant human carbonic anhydrase 9 preincubated with enzyme for 15 mins by phenol red dye based stopped flow CO2 hydrase assay
Carbonic anhydrase 12 = Carbonic anhydrase 12 (Homo sapiens, UniProt O43570); assay: Inhibition of recombinant human carbonic anhydrase 12 preincubated with enzyme for 15 mins by phenol red dye based stopped flow CO2 hydrase assay
Sequence of Carbonic anhydrase 12 (O43570 whole entry): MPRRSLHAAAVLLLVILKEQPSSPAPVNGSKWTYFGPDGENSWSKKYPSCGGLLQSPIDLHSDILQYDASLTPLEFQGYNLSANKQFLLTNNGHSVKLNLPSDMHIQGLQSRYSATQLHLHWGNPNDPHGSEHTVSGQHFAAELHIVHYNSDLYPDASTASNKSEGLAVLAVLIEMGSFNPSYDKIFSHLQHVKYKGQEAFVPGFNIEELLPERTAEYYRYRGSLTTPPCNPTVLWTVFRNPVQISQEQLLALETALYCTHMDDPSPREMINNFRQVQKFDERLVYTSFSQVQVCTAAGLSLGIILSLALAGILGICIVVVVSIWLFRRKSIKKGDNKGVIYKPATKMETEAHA

[1] = molecular target: Cyclin-dependent kinase 2/cyclin E1 (Homo sapiens, UniProt P24941); assay: Inhibition of CDK2/cyclin E (unknown origin) expressed in baculovirus infected Sf21 insect cells using histone H1 as substrate in presence of [gamma33P]ATP
CDK9/cyclin T1 = CDK9/cyclin T1 (Homo sapiens, UniProt P50750); assay: Inhibition of human full-length N-terminal GST/His6-tagged CDK9 (1 to 372 residues)/His6-tagged Cyclin-T1 (1 to 726 residues) expressed in sf9 cells using (YSPTSPS)2KK peptide as substrate in presence of [gamma33P]ATP
Sequence of CDK9/cyclin T1 (O60563 whole entry, the tested form may be a part): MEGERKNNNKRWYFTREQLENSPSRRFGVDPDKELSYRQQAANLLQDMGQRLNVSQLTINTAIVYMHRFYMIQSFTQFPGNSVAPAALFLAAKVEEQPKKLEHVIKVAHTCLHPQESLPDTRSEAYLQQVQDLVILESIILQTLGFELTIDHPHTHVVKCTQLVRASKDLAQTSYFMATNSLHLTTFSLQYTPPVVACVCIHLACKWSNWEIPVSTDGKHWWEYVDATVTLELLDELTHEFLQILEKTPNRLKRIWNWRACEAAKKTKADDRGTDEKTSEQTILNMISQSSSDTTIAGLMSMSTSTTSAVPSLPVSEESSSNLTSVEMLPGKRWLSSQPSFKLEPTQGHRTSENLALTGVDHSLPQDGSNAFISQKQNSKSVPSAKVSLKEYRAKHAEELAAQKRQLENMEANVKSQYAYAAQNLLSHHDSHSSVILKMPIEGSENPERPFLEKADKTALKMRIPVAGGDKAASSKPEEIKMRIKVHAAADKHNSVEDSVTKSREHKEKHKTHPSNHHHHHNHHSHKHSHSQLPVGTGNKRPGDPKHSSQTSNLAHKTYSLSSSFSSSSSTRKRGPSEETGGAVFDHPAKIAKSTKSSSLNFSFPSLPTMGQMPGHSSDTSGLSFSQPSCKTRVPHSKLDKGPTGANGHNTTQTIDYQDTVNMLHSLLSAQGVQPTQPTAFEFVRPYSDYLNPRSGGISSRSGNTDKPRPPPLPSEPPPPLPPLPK
Sequence of CDK9/cyclin T1 (P50750 whole entry, the tested form may be a part): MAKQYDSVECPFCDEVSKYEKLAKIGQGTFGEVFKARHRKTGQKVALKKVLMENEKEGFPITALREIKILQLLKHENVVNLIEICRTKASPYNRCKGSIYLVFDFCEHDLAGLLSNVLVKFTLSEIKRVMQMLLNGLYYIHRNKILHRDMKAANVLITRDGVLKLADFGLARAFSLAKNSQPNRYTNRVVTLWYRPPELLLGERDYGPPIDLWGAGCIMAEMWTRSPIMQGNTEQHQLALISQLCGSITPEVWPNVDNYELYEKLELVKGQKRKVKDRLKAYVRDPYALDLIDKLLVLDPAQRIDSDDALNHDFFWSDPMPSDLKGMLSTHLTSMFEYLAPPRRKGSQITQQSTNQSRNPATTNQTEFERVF

K562 = assay: Antitumor activity against human K562 cells assessed as cell growth inhibition at 10 uM incubated for 48 hrs by sulforhodamine B assay; format: functional; conditions: read-out: GI
Procedure, shortened: (§1)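 NCI Drug Evaluation Branch protocol: primary single-dose screen at 10 μM across a 57-line human cancer panel. Drug exposure is 48 h. Cell growth and viability are read by sulforhodamine B assay. Data are given as a mean graph of percent growth of treated cells and reported as percentage growth inhibition (GI%).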

MOLT-4 = assay: Antitumor activity against human MOLT4 cells assessed as cell growth inhibition at 10 uM incubated for 48 hrs by sulforhodamine B assay; format: functional; conditions: read-out: GI; procedure, shortened: as §1
RPMI-8226 = assay: Antitumor activity against human RPMI8226 cells assessed as cell growth inhibition at 10 uM incubated for 48 hrs by sulforhodamine B assay; format: functional; conditions: read-out: GI; procedure, shortened: as §1
HOP-62 = assay: Antitumor activity against human HOP62 cells assessed as cell growth inhibition at 10 uM incubated for 48 hrs by sulforhodamine B assay; format: functional; conditions: read-out: GI; procedure, shortened: as §1
HOP-92 = assay: Antitumor activity against human HOP92 cells assessed as cell growth inhibition at 10 uM incubated for 48 hrs by sulforhodamine B assay; format: functional; conditions: read-out: GI; procedure, shortened: as §1
NCI-H226 = assay: Antitumor activity against human NCI-H226 assessed as cell growth inhibition at 10 uM incubated for 48 hrs by sulforhodamine B assay; format: functional; conditions: read-out: GI; procedure, shortened: as §1
NCI-H322M = assay: Antitumor activity against human NCI-H322M cells assessed as cell growth inhibition at 10 uM incubated for 48 hrs by sulforhodamine B assay; format: functional; conditions: read-out: GI; procedure, shortened: as §1
NCI-H460 = assay: Antitumor activity against human NCI-H460 cells assessed as cell growth inhibition at 10 uM incubated for 48 hrs by sulforhodamine B assay; format: functional; conditions: read-out: GI; procedure, shortened: as §1
NCI-H522 = assay: Antitumor activity against human NCI-H522 cells assessed as cell growth inhibition at 10 uM incubated for 48 hrs by sulforhodamine B assay; format: functional; conditions: read-out: GI; procedure, shortened: as §1
HCT-116 = assay: Antitumor activity against human HCT116 cells assessed as cell growth inhibition at 10 uM incubated for 48 hrs by sulforhodamine B assay; format: functional; conditions: read-out: GI; procedure, shortened: as §1
KM12 = assay: Antitumor activity against human KM12 cells assessed as cell growth inhibition at 10 uM incubated for 48 hrs by sulforhodamine B assay; format: functional; conditions: read-out: GI; procedure, shortened: as §1
SF-268 = assay: Antitumor activity against human SF268 cells assessed as cell growth inhibition at 10 uM incubated for 48 hrs by sulforhodamine B assay; format: functional; conditions: read-out: GI; procedure, shortened: as §1
SF-539 = assay: Antitumor activity against human SF539 cells assessed as cell growth inhibition at 10 uM incubated for 48 hrs by sulforhodamine B assay; format: functional; conditions: read-out: GI; procedure, shortened: as §1
SNB-75 = assay: Antitumor activity against human SNB-75 cells assessed as cell growth inhibition at 10 uM incubated for 48 hrs by sulforhodamine B assay; format: functional; conditions: read-out: GI
Procedure, shortened: (§2)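 NCI one-dose screen: 57-cell-line panel exposed at 10 μM for 48 h, Drug Evaluation Branch protocol. Growth and viability read by sulforhodamine B; data given as percent growth inhibition from the mean-graph of percent growth of treated cells.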

U-251 = assay: Antitumor activity against human U251 cells assessed as cell growth inhibition at 10 uM incubated for 48 hrs by sulforhodamine B assay; format: functional; conditions: read-out: GI; procedure, shortened: as §2
LOX IMVI = assay: Antitumor activity against human LOX IMVI cells assessed as cell growth inhibition at 10 uM incubated for 48 hrs by sulforhodamine B assay; format: functional; conditions: read-out: GI; procedure, shortened: as §1
Malme-3M = assay: Antitumor activity against human MALME-3M cells assessed as cell growth inhibition at 10 uM incubated for 48 hrs by sulforhodamine B assay; format: functional; conditions: read-out: GI; procedure, shortened: as §1
CAKI-1 = assay: Antitumor activity against human CAKI-1 cells assessed as cell growth inhibition at 10 uM incubated for 48 hrs by sulforhodamine B assay; format: functional; conditions: read-out: GI; procedure, shortened: as §1
SK-MEL-2 = assay: Antitumor activity against human SK-MEL-2 cells assessed as cell growth inhibition at 10 uM incubated for 48 hrs by sulforhodamine B assay; format: functional; conditions: read-out: GI; procedure, shortened: as §1
SK-MEL-5 = assay: Antitumor activity against human SK-MEL-5 cells assessed as cell growth inhibition at 10 uM incubated for 48 hrs by sulforhodamine B assay; format: functional; conditions: read-out: GI; procedure, shortened: as §1
IGROV-1 = assay: Antitumor activity against human IGROV1 cells assessed as cell growth inhibition at 10 uM incubated for 48 hrs by sulforhodamine B assay; format: functional; conditions: read-out: GI; procedure, shortened: as §1
OVCAR-3 = assay: Antitumor activity against human OVCAR-3 cells assessed as cell growth inhibition at 10 uM incubated for 48 hrs by sulforhodamine B assay; format: functional; conditions: read-out: GI; procedure, shortened: as §1
OVCAR-8 = assay: Antitumor activity against human OVCAR-8 cells assessed as cell growth inhibition at 10 uM incubated for 48 hrs by sulforhodamine B assay; format: functional; conditions: read-out: GI; procedure, shortened: as §1
PC-3 = assay: Antitumor activity against human PC-3 cells assessed as cell growth inhibition at 10 uM incubated for 48 hrs by sulforhodamine B assay; format: functional; conditions: read-out: GI; procedure, shortened: as §1
RXF 393 = assay: Antitumor activity against human RXF 393 cells assessed as cell growth inhibition at 10 uM incubated for 48 hrs by sulforhodamine B assay; format: functional; conditions: read-out: GI; procedure, shortened: as §1
SN12C = assay: Antitumor activity against human SN12C cells assessed as cell growth inhibition at 10 uM incubated for 48 hrs by sulforhodamine B assay; format: functional; conditions: read-out: GI; procedure, shortened: as §1
MCF7 = assay: Antitumor activity against human MCF7 cells assessed as cell growth inhibition at 10 uM incubated for 48 hrs by sulforhodamine B assay; format: functional; conditions: read-out: GI; procedure, shortened: as §1
MDA-MB-231 = assay: Antitumor activity against human MDA-MB-231/ATCC cells assessed as cell growth inhibition at 10 uM incubated for 48 hrs by sulforhodamine B assay; format: functional; conditions: read-out: GI; procedure, shortened: as §1
Hs-578T = assay: Antitumor activity against human HS 578T cells assessed as cell growth inhibition at 10 uM incubated for 48 hrs by sulforhodamine B assay; format: functional; conditions: read-out: GI; procedure, shortened: as §1
BT-549 = assay: Antitumor activity against human BT-549 cells assessed as cell growth inhibition at 10 uM incubated for 48 hrs by sulforhodamine B assay; format: functional; conditions: read-out: GI; procedure, shortened: as §1
T47D = assay: Antitumor activity against human T-47D cells assessed as cell growth inhibition at 10 uM incubated for 48 hrs by sulforhodamine B assay; format: functional; conditions: read-out: GI; procedure, shortened: as §2
MDA-MB-468 = assay: Antitumor activity against human MDA-MB-468 cells assessed as cell growth inhibition at 10 uM incubated for 48 hrs by sulforhodamine B assay; format: functional; conditions: read-out: GI; procedure, shortened: as §1
NCI/ADR-RES = assay: Antitumor activity against human NCI/ADR-RES cells assessed as cell growth inhibition at 10 uM incubated for 48 hrs by sulforhodamine B assay; format: functional, cell-based; procedure, shortened: as §1

Structure (SMILES) | pKi (Carbonic anhydrase 1) | pKi (Carbonic anhydrase 9) | pKi (Carbonic anhydrase 12) | pIC50 [1] | pIC50 (CDK9/cyclin T1) | inhibition of growth at 10 µM (K562) | inhibition of growth at 10 µM (MOLT-4) | inhibition of growth at 10 µM (RPMI-8226) | inhibition of growth at 10 µM (HOP-62) | inhibition of growth at 10 µM (HOP-92) | inhibition of growth at 10 µM (NCI-H226) | inhibition of growth at 10 µM (NCI-H322M) | inhibition of growth at 10 µM (NCI-H460) | inhibition of growth at 10 µM (NCI-H522) | inhibition of growth at 10 µM (HCT-116) | inhibition of growth at 10 µM (KM12) | inhibition of growth at 10 µM (SF-268) | inhibition of growth at 10 µM (SF-539) | inhibition of growth at 10 µM (SNB-75) | inhibition of growth at 10 µM (U-251) | other results
Cc1ccc(-c2nc3c(/N=N/c4ccc(S(N)(=O)=O)cc4)c(N)nn3c(N)c2C#N)cc1 | 5.45 | 7.35 | 7.31 | 4.94 | < 4.90 | 80% | 96% | 116% | 57% | 80% | 35% | 34% | 72% | 71% | 86% | 71% | 65% | 69% | 51% | 68% | inhibition of growth at 10 µM (LOX IMVI): 78%; inhibition of growth at 10 µM (Malme-3M): 51%; inhibition of growth at 10 µM (CAKI-1): 59%; inhibition of growth at 10 µM (SK-MEL-2): 73%; inhibition of growth at 10 µM (SK-MEL-5): 152%; inhibition of growth at 10 µM (IGROV-1): 63%; inhibition of growth at 10 µM (OVCAR-3): 76%; inhibition of growth at 10 µM (OVCAR-8): 56%; inhibition of growth at 10 µM (PC-3): 68%; inhibition of growth at 10 µM (RXF 393): 72%; inhibition of growth at 10 µM (SN12C): 67%; inhibition of growth at 10 µM (MCF7): 72%; inhibition of growth at 10 µM (MDA-MB-231): 60%; inhibition of growth at 10 µM (Hs-578T): 61%; inhibition of growth at 10 µM (BT-549): 44%; inhibition of growth at 10 µM (T47D): 66%; inhibition of growth at 10 µM (MDA-MB-468): 94%; Activity (NCI/ADR-RES): inactive
N#Cc1c(-c2ccc(Br)cc2)nc2c(/N=N/c3ccc(S(N)(=O)=O)cc3)c(N)nn2c1N | 5.38 | 7.18 | 7.36 | < 4.90 | < 4.90 | 64% | 98% | 114% | 48% | 69% | 34% | 25% | 63% | 61% | 75% | 48% | 44% | 61% | 43% | 59% | inhibition of growth at 10 µM (LOX IMVI): 71%; inhibition of growth at 10 µM (Malme-3M): 42%; inhibition of growth at 10 µM (CAKI-1): 47%; inhibition of growth at 10 µM (SK-MEL-2): 57%; inhibition of growth at 10 µM (SK-MEL-5): 54%; inhibition of growth at 10 µM (IGROV-1): 59%; inhibition of growth at 10 µM (OVCAR-3): 45%; inhibition of growth at 10 µM (OVCAR-8): 53%; inhibition of growth at 10 µM (PC-3): 62%; inhibition of growth at 10 µM (RXF 393): 58%; inhibition of growth at 10 µM (SN12C): 54%; inhibition of growth at 10 µM (MCF7): 68%; inhibition of growth at 10 µM (MDA-MB-231): 59%; inhibition of growth at 10 µM (Hs-578T): 55%; inhibition of growth at 10 µM (BT-549): 26%; inhibition of growth at 10 µM (T47D): 68%; inhibition of growth at 10 µM (MDA-MB-468): 76%; Activity (NCI/ADR-RES): inactive
